# Measured values published in publication PMC8458242 (Biochimie, 2021).
# Entries after “also recorded” stand apart in the source; their conditions may differ. Read-outs that look alike come from different tables or passages of the source.
# How the values were obtained:
# CMV AD169 = test: Anti-CMV activity in WS1 cell cultures; assay type: cell-based, Human cytomegalovirus; conditions: human fibroblast WS1 cell line infected with CMV AD169, 5 days, n=3
# [1] = Viability assay in WS1 cell cultures; assay type: cell-based, human; conditions: human, WS1 cells
# [2] = Viability assay in MT-4 cell cultures; assay type: cell-based, Human; conditions: human, MT-4 cells
# CMV (AD169) = test: Anti-CMV activity in HIV-1/CMV coinfected human tissues ex vivo; assay type: cell-based, Human cytomegalovirus; conditions: for inhibition of number of CMV DNA copies/μL: HIV-1/CMV-coinfected human lymphoid tissue, 10 μM, 15 days
# Procedure, shortened: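 Human tonsil tissue blocks (2-3 mm) cultured on collagen sponge at the air-liquid interface in RPMI 1640 with 15% FBS. Blocks pretreated with test compound (10 μM) 12 h before simultaneous infection with HIV-1 X4LAI.04 and CMV AD169 stocks. Medium changed every 3 days; 15 days at 37°C. CMV DNA in culture medium measured by real-time PCR, as percent of untreated control. Means ± SEM, 3 or 6 donors.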
# HIV-1 (X4LAI.04) = test: Anti-HIV-1 activity in HIV-1/CMV coinfected human tissues ex vivo; assay type: cell-based; conditions: for inhibition of HIV-1 replication by controls: coinfected tissues, control drugs, concentration not given, n=3; for inhibition of cumulative production of p24gag: HIV-1/CMV-coinfected human lymphoid tissue, 10 μM, 15 days
# Procedure, shortened: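 Tonsillar tissue blocks (2-3 mm) kept on collagen sponge at the air-liquid interface, RPMI 1640 with 15% FBS. Pretreated with test compound at 10 μM 12 h before coinoculation with HIV-1 X4LAI.04 and CMV AD169. Medium changed every 3 days; cultured 15 days at 37°C. p24gag in medium measured by Luminex bead assay, as percent of untreated control. Means ± SEM, 3 or 6 donors.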
# CMV = conditions: cited from earlier work
# MT-4 cells [3] = conditions: cited from earlier work
# MT-4 cells [4] = test: Viability assay in MT-4 cell cultures; assay type: cell-based, Human
# WS1 cells = test: Viability assay in WS1 cell cultures; assay type: cell-based, human; conditions: read-out: Cytotoxicity CC50; WS1 cell line, MTT, three days
# [5] = test system: esterase from porcine liver; test: Hydrolysis of the compounds by esterase from porcine liver; conditions: Tris-HCl buffer pH 8.2, 37 °C
# HIV-1 X4LAI.04 = test: Anti HIV-1 activity in human tonsillar tissue ex vivo; assay type: cell-based; conditions: 12 days
# [6] = test system: esterase from porcine liver
# [7] = 1 nM (first of five concentrations ranging from 1 nM to 10 μM)
# [8] = 10 μM (fifth of five concentrations ranging from 1 nM to 10 μM)
# [9] = fourth of five concentrations ranging from 1 nM to 10 μM
# [10] = second of five concentrations ranging from 1 nM to 10 μM
# [11] = third of five concentrations ranging from 1 nM to 10 μM
structure (smiles),measurement,setting,value
"O=C(O)Cn1c(=O)ccn(CCCOc2ccc(Br)cc2)c1=O [2a, [3-[3-(4-bromophenoxy)propyl]-2,6-dioxo-3,6-dihydropyrimidin-1(2H)-yl]acetic acid]",Antiviral activity EC50 ± SD,CMV AD169,inactive
same,CC50 at 3 days,[1],965 µM
"O=C(O)Cn1c(=O)ccn(CCCCCOc2ccc(Br)cc2)c1=O [2b, [3-[5-(4-bromophenoxy)pentyl]-2,6-dioxo-3,6-dihydropyrimidin-1(2H)-yl]acetic acid]",CC50 at 3 days,[1],749 µM
"O=C(O)Cn1c(=O)ccn(CCCCCCOc2ccc(Br)cc2)c1=O [2c, [3-[6-(4-bromophenoxy)hexyl]-2,6-dioxo-3,6-dihydropyrimidin-1(2H)-yl]acetic acid]",CC50 at 3 days,[2],> 100 µM
same,CC50 at 3 days,[1],724 µM
same,inhibition of CMV by control compounds,"CMV (AD169); coinfected tissues, control compounds, concentration not given, n=3",68.6 ± 11.3%
"O=C(O)Cn1c(=O)ccn(CCCCCCCCOc2ccc(Br)cc2)c1=O [2d, [3-[8-(4-bromophenoxy)octyl]-2,6-dioxo-3,6-dihydropyrimidin-1(2H)-yl]acetic acid]",CC50 at 3 days,[1],90.5 µM
"O=C(O)Cn1c(=O)ccn(CCCCCCCCCCOc2ccc(Br)cc2)c1=O [2e, [3-[10-(4-bromophenoxy)decyl]-2,6-dioxo-3,6-dihydropyrimidin-1(2H)-yl]acetic acid]",Antiviral activity EC50 ± SD,CMV AD169,inactive
same,CC50 at 3 days,[1],164 µM
"O=C(O)Cn1c(=O)ccn(CCCCCCCCCCCCOc2ccc(Br)cc2)c1=O [2f, [3-[12-(4-bromophenoxy)dodecyl]-2,6-dioxo-3,6-dihydropyrimidin-1(2H)-yl]acetic acid]",Antiviral activity EC50 ± SD,CMV AD169,inactive
same,CC50 at 3 days,[1],22 µM
"Nc1ccn([C@@H]2CS[C@H](CO)O2)c(=O)n1 [3TC, (−)-L-2′,3′-dideoxy-3′-thiacytidine]",inhibition of HIV-1 replication by controls,HIV-1 (X4LAI.04),99.7 ± 0.2%
same,effect on CMV replication / anti CMV activity,CMV,no effect on CMV replication
same,CC50,MT-4 cells [3],> 100 µM
"Cc1cn([C@H]2C[C@H](N=[N+]=[N-])[C@@H](COC(=O)Cn3c(=O)ccn(CCCOc4ccc(Br)cc4)c3=O)O2)c(=O)[nH]c1=O [3a, (3'-azido-3'-deoxytimidine)-2-(3-((4-bromophenoxy)propyl)-2,6-dioxo-2,3-dihydropyrimidin-1(6H)-yl)acetate]",CC50,MT-4 cells [4],82.1 µM
same,CC50,WS1 cells,347 µM
"Cc1cn([C@H]2C[C@H](N=[N+]=[N-])[C@@H](COC(=O)Cn3c(=O)ccn(CCCCCOc4ccc(Br)cc4)c3=O)O2)c(=O)[nH]c1=O [3b, (3'-azido-3'-deoxytimidine)-2-(3-((4-bromophenoxy)pentyl)-2,6-dioxo-2,3-dihydropyrimidin-1(6H)-yl)acetate]",CC50,MT-4 cells [4],> 100 µM
same,CC50,WS1 cells,173 µM
same,T1/2 of hydrolysis by esterase,[5],7 to 8 h
"Cc1cn([C@H]2C[C@H](N=[N+]=[N-])[C@@H](COC(=O)Cn3c(=O)ccn(CCCCCCOc4ccc(Br)cc4)c3=O)O2)c(=O)[nH]c1=O [3c, (3'-azido-3'-deoxytimidine)-2-(3-((4-bromophenoxy)hexyl)-2,6-dioxo-2,3-dihydropyrimidin-1(6H)-yl)acetate]",CC50,MT-4 cells [4],> 100 µM
same,CC50,WS1 cells,393 µM
same,inhibition of HIV-1 replication,HIV-1 X4LAI.04; [7],0 ± 0.5%
same,inhibition of HIV-1 replication,HIV-1 X4LAI.04; [8],96.2 ± 1.0%
same,inhibition of HIV-1 replication,HIV-1 X4LAI.04; [9],76.5 ± 3.3%
same,inhibition of HIV-1 replication,HIV-1 X4LAI.04; [10],17.9 ± 8.2%
same,inhibition of HIV-1 replication,HIV-1 X4LAI.04; [11],31.4 ± 7.7%
same,inhibition of cumulative production of p24gag,HIV-1 (X4LAI.04),97.2 ± 2.1%
same,inhibition of number of CMV DNA copies/μL,CMV (AD169),86.9 ± 3.3%
same,T1/2 of hydrolysis by esterase,[5],7 to 8 h
"Cc1cn([C@H]2C[C@H](N=[N+]=[N-])[C@@H](COC(=O)Cn3c(=O)ccn(CCCCCCCCOc4ccc(Br)cc4)c3=O)O2)c(=O)[nH]c1=O [3d, (3'-azido-3'-deoxytimidine)-2-(3-((4-bromophenoxy)octyl)-2,6-dioxo-2,3-dihydropyrimidin-1(6H)-yl)acetate]",CC50,MT-4 cells [4],> 100 µM
same,CC50,WS1 cells,600 µM
"Cc1cn([C@H]2C[C@H](N=[N+]=[N-])[C@@H](COC(=O)Cn3c(=O)ccn(CCCCCCCCCCOc4ccc(Br)cc4)c3=O)O2)c(=O)[nH]c1=O [3e, (3'-azido-3'-deoxytimidine)-2-(3-((4-bromophenoxy)decyl)-2,6-dioxo-2,3-dihydropyrimidin-1(6H)-yl)acetate]",CC50,MT-4 cells [4],> 100 µM
same,CC50,WS1 cells,182 µM
"Cc1cn([C@H]2C[C@H](N=[N+]=[N-])[C@@H](COC(=O)Cn3c(=O)ccn(CCCCCCCCCCCCOc4ccc(Br)cc4)c3=O)O2)c(=O)[nH]c1=O [3f, (3'-azido-3'-deoxytimidine)-2-(3-((4-bromophenoxy)dodecyl)-2,6-dioxo-2,3-dihydropyrimidin-1(6H)-yl)acetate]",CC50,MT-4 cells [4],> 100 µM
same,CC50,WS1 cells,253 µM
"Nc1ccn([C@@H]2CS[C@H](COC(=O)Cn3c(=O)ccn(CCCCCCOc4ccc(Br)cc4)c3=O)O2)c(=O)n1 [4c, ((−)-L-2′,3′-dideoxy-3′-thiacytidine)-2-(3-((4-bromophenoxy)hexyl)-2,6-dioxo-2,3-dihydropyrimidin-1(6H)-yl)acetate]",CC50,MT-4 cells [4],> 100 µM
same,inhibition of HIV-1 replication,HIV-1 X4LAI.04; [7],0.6 ± 0.2%
same,inhibition of HIV-1 replication,HIV-1 X4LAI.04; [8],99.6 ± 0.1%
same,inhibition of HIV-1 replication,HIV-1 X4LAI.04; [9],88.6 ± 2.9%
same,inhibition of HIV-1 replication,HIV-1 X4LAI.04; [10],14.6 ± 6.5%
same,inhibition of HIV-1 replication,HIV-1 X4LAI.04; [11],45.7 ± 3.7%
same,inhibition of cumulative production of p24gag,HIV-1 (X4LAI.04),99.4 ± 0.4%
same,inhibition of number of CMV DNA copies/μL,CMV (AD169),78.7 ± 1.7%
same,T1/2 of hydrolysis by esterase,[5],about 24 hrs
"Cc1cn([C@H]2C[C@H](N=[N+]=[N-])[C@@H](CO)O2)c(=O)[nH]c1=O [AZT, 2',3'-dideoxy-3'-azidothymidine]",inhibition of HIV-1 replication by controls,HIV-1 (X4LAI.04),97.0 ± 1.6%
same,effect on CMV replication / anti CMV activity,CMV,does not have any anti CMV activity; also recorded: no effect on CMV replication
same,CC50,MT-4 cells [3],> 100 µM
"Nc1nc(O)c2ncn(COC(CO)CO)c2n1 [GCV, ganciclovir, reference compound]",CC50 at 3 days,[1],500 µM
CC(=O)OC[C@H]1O[C@@H](n2cc(C)c(=O)[nH]c2=O)C[C@@H]1OC(C)=O [Thymidine diacetate],hydrolysis totally completed after,[6],5 to 6 h
